According to ChEMBL document CHEMBL4715751, “Novel N-substituted indole Schiff bases as dual inhibitors of cyclooxygenase-2 and 5-lipoxygenase enzymes: Synthesis, biological activities in vitro and docking study” (Eur J Med Chem, 2016):
Active and inactive are the calls of the source. No cut-off for these calls is given here.

Tests used:
[1] = system: HUVEC; experiment: Antiinflammatory activity in HUVEC assessed as reduction in TNF-alpha-induced E-selectin expression at 30 to 50 uM preincubated for 30 mins followed by TNF-alpha addition and measured after 4 hrs by ELISA; assay type: functional; conditions: dose 30-50 µM, time 4.5 hrs; for Activity: Homo sapiens
Procedure, shortened: (§1)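 HUVECs seeded at 1×10^4/well and grown to confluence; indole derivatives (50 μM) added 30 min before TNFα 10 ng/ml, then 4 h further incubation. Cells fixed and E-selectin (ELAM) measured by ELISA. Parallel Calcein AM read-out monitored non-specific toxicity. Curcumin 10 μM served as positive control.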

[2] = target: T1, Prostaglandin G/H synthase 1 (Ovis aries, UniProt P05979); experiment: Inhibition of ovine COX-1 assessed as appearance of oxidized TMPD level by EIA method
T1 sequence (P05979 whole entry): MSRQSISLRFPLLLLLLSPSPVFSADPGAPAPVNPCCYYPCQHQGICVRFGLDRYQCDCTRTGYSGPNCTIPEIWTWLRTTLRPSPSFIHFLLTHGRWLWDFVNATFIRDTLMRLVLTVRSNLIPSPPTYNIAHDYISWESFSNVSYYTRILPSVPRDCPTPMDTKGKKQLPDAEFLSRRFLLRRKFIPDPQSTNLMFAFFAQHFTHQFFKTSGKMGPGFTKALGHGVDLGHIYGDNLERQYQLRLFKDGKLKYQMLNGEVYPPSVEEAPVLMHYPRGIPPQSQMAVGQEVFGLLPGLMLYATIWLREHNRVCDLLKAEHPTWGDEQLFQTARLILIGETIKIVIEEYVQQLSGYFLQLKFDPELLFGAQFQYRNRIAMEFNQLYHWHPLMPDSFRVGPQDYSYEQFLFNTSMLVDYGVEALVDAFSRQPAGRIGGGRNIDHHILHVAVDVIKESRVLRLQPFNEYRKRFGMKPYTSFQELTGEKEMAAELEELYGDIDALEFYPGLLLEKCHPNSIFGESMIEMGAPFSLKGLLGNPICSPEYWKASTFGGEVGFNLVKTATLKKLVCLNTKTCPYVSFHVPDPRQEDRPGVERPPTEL

[3] = Inhibition of potato 5-LOX assessed as reduction in hydroperoxide level by EIA method; parameters: species or system Solanum tuberosum
Procedure, shortened: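 Potato 5-LOX kit detecting hydroperoxides formed by lipoxygenation. Compounds dissolved in minimal DMSO and diluted in 0.1 M Tris HCl, pH 7.4, tested at 0.001, 1, 5, 10 μM. IC50 derived per the manufacturer's instructions, mean of two determinations.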

[4] = system: HUVEC; experiment: Cytotoxicity against HUVEC assessed as reduction in cell viability measured after 24 hrs by calcein-AM staining based fluorescence analysis; parameters: species or system Homo sapiens; conditions: for Activity: human, huvec, time 24 hrs
[5] = system: MCF7; experiment: Cytotoxicity against human MCF7 cells assessed as reduction in cell viability after 72 hrs by calcein-AM staining based fluorescence analysis; conditions: MCF7, 72 h
Procedure, shortened: (§2)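 Cells in DMEM with 10% FBS, 2 mmol/l L-glutamine, penicillin/streptomycin, 37 °C, 5% CO2. About 1.0×10^5 cells/ml plated, stabilized 24 h, then compounds added from DMSO stocks (final DMSO ≤0.6%), six 3-fold dilutions, top final concentration generally 50 µM. After 72 h, Calcein AM added for 1 h. Fluorescence expressed as % of DMSO controls; IC50 taken from dose-response curves. Means ±SD of three independent experiments in triplicate.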

[6] = system: BJ; experiment: Cytotoxicity against human BJ cells assessed as reduction in cell viability after 72 hrs by calcein-AM staining based fluorescence analysis; procedure, shortened: as §2
[7] = system: HUVEC; experiment: Antiinflammatory activity in HUVEC assessed as reduction in TNF-alpha-induced E-selectin expression at 50 uM preincubated for 30 mins followed by TNF-alpha addition and measured after 4 hrs by ELISA; assay type: functional; conditions: Homo sapiens, time 4.5 hrs; procedure, shortened: as §1
[8] = system: CCRF-CEM; experiment: Cytotoxicity against human CEM cells assessed as reduction in cell viability after 72 hrs by calcein-AM staining based fluorescence analysis; procedure, shortened: as §2
[9] = system: HeLa; experiment: Cytotoxicity against human HeLa cells assessed as reduction in cell viability after 72 hrs by calcein-AM staining based fluorescence analysis; procedure, shortened: as §2

Question: For Cc1ccc(C(=O)n2cc(/C=N/c3c(C)n(C)n(-c4ccccc4)c3=O)c3ccccc32)cc1, which Activity [1] is on record?
Answer: Active

Question: And the IC50 [2]?
Answer: 10.8 µM

Question: What about the IC50 [3] of the same compound?
Answer: 5.78 µM

Question: What about the Activity [4] of the same compound?
Answer: Non-Toxic

Question: For COc1ccc(NC(=O)Cn2cc(/C=N/c3c(C)n(C)n(-c4ccccc4)c3=O)c3ccccc32)cc1, which IC50 [5] is on record?
Answer: > 50 µM

Question: What about the IC50 [6] of the same compound?
Answer: 50 µM

Question: And the Activity [7]?
Answer: Active

Question: What about the IC50 [8] of the same compound?
Answer: 50 µM

Question: And the IC50 [9]?
Answer: > 50 µM

Question: Which results are given for O=C(Cn1cc(/C=N/n2cnnc2)c2ccccc21)Nc1ccc(O)cc1?
Answer: IC50 [5]: > 50 µM; IC50 [6]: > 50 µM; Activity [7]: Active; IC50 [8]: > 50 µM; IC50 [9]: > 50 µM

Question: For O=c1c(O)c(-c2ccc(O)c(O)c2)oc2cc(O)cc(O)c12 [QUERCETIN], which IC50 [3] is on record?
Answer: 5.96 µM

Question: For Cc1c(/N=C/c2cn(C(=O)c3ccccc3)c3ccccc23)c(=O)n(-c2ccccc2)n1C, which Activity [1] is on record?
Answer: Active

Question: What about the IC50 [2] of the same compound?
Answer: 7.65 µM

Question: What about the IC50 [3] of the same compound?
Answer: 7.54 µM

Question: And the Activity [4]?
Answer: Non-Toxic

Question: For Cc1ccc(C(=O)n2cc(/C=N/n3cnnc3)c3ccccc32)cc1, which “inhibition (INH)” value [1] is on record?
Answer: 33%

Question: What about the IC50 [2] of the same compound?
Answer: 7.89 µM

Question: And the IC50 [3]?
Answer: 6.54 µM

Question: What about the Activity [4] of the same compound?
Answer: Non-Toxic

Question: Which Activity [1] does the source give for Cc1c(/N=C/c2cn(C(=O)c3ccc(Cl)cc3)c3ccccc23)c(=O)n(-c2ccccc2)n1C here?
Answer: Active

Question: What about the IC50 [2] of the same compound?
Answer: 9.25 µM

Question: And the IC50 [3]?
Answer: 9.11 µM

Question: What about the Activity [4] of the same compound?
Answer: Non-Toxic

Question: Which IC50 [5] does the source give for Cc1ccc(NC(=O)Cn2cc(/C=N/c3c(C)n(C)n(-c4ccccc4)c3=O)c3ccccc32)cc1 here?
Answer: > 50 µM

Question: And the IC50 [6]?
Answer: 49 µM

Question: And the Activity [7]?
Answer: Active

Question: What about the IC50 [8] of the same compound?
Answer: 42 µM

Question: What about the IC50 [9] of the same compound?
Answer: > 50 µM

Question: Which IC50 [5] does the source give for O=C(Cn1cc(/C=N/n2cnnc2)c2ccccc21)Nc1ccccc1 here?
Answer: > 50 µM

Question: And the IC50 [6]?
Answer: > 50 µM

Question: And the Activity [7]?
Answer: Active

Question: What about the IC50 [8] of the same compound?
Answer: > 50 µM

Question: And the IC50 [9]?
Answer: > 50 µM

Question: What does the source list for CCOC(=O)c1ccc(NC(=O)Cn2cc(/C=N/c3c(C)n(C)n(-c4ccccc4)c3=O)c3ccccc32)cc1?
Answer: IC50 [5]: 38.1 µM; IC50 [6]: 50 µM; Activity [7]: Active; IC50 [8]: 29.7 µM; IC50 [9]: 24.8 µM

Question: Which IC50 [5] does the source give for Cc1c(/N=C/c2cn(CC(=O)Nc3ccccc3)c3ccccc23)c(=O)n(-c2ccccc2)n1C here?
Answer: > 50 µM

Question: What about the IC50 [6] of the same compound?
Answer: > 50 µM

Question: What about the Activity [7] of the same compound?
Answer: Active

Question: What about the IC50 [8] of the same compound?
Answer: > 50 µM

Question: And the IC50 [9]?
Answer: > 50 µM

Question: For O=C(c1ccccc1)n1cc(/C=N/n2cnnc2)c2ccccc21, which Activity [1] is on record?
Answer: Active

Question: And the IC50 [2]?
Answer: 10.4 µM

Question: What about the IC50 [3] of the same compound?
Answer: 6.54 µM

Question: And the Activity [4]?
Answer: Non-Toxic

Question: Which IC50 [5] does the source give for CC(=O)c1ccc(NC(=O)Cn2cc(/C=N/c3c(C)n(C)n(-c4ccccc4)c3=O)c3ccccc32)cc1 here?
Answer: > 50 µM

Question: What about the IC50 [6] of the same compound?
Answer: > 50 µM

Question: What about the Activity [7] of the same compound?
Answer: Active

Question: What about the IC50 [8] of the same compound?
Answer: 42.9 µM

Question: And the IC50 [9]?
Answer: > 50 µM

Question: With O=C(c1ccc(Cl)cc1)n1cc(/C=N/n2cnnc2)c2ccccc21 as the compound, how does the Activity [1] read?
Answer: Active

Question: What about the IC50 [2] of the same compound?
Answer: 8.65 µM

Question: And the IC50 [3]?
Answer: 8.11 µM

Question: And the Activity [4]?
Answer: Non-Toxic

Question: For CCOC(=O)c1ccc(NC(=O)Cn2cc(/C=N/n3cnnc3)c3ccccc32)cc1, which IC50 [5] is on record?
Answer: > 50 µM

Question: And the IC50 [6]?
Answer: 31.3 µM

Question: And the inhibition at 50 µM [7]?
Answer: 15%

Question: And the IC50 [8]?
Answer: > 50 µM

Question: What about the IC50 [9] of the same compound?
Answer: > 50 µM

Question: Which IC50 [5] does the source give for Cc1c(/N=C/c2cn(CC(=O)Nc3ccc(O)cc3)c3ccccc23)c(=O)n(-c2ccccc2)n1C here?
Answer: > 50 µM

Question: And the IC50 [6]?
Answer: 50 µM

Question: And the Activity [7]?
Answer: Active

Question: And the IC50 [8]?
Answer: > 50 µM

Question: And the IC50 [9]?
Answer: > 50 µM

Question: With Cc1ccc(NC(=O)Cn2cc(/C=N/n3cnnc3)c3ccccc32)cc1 as the compound, how does the IC50 [5] read?
Answer: > 50 µM

Question: What about the IC50 [6] of the same compound?
Answer: > 50 µM

Question: What about the Activity [7] of the same compound?
Answer: Active

Question: And the IC50 [8]?
Answer: > 50 µM

Question: What about the IC50 [9] of the same compound?
Answer: > 50 µM

Question: For Cc1c(/N=C/c2c[nH]c3ccccc23)c(=O)n(-c2ccccc2)n1C, which IC50 [5] is on record?
Answer: > 50 µM

Question: What about the IC50 [6] of the same compound?
Answer: > 50 µM

Question: What about the Activity [7] of the same compound?
Answer: Active

Question: And the IC50 [8]?
Answer: > 50 µM

Question: And the IC50 [9]?
Answer: > 50 µM

Question: Which results are given for CC(=O)c1ccc(NC(=O)Cn2cc(/C=N/n3cnnc3)c3ccccc32)cc1?
Answer: IC50 [5]: > 50 µM; IC50 [6]: > 50 µM; Activity [7]: Active; IC50 [8]: > 50 µM; IC50 [9]: > 50 µM

Question: For C(=N\n1cnnc1)/c1cn(Cc2ccccc2)c2ccccc12, which Activity [1] is on record?
Answer: Active

Question: What about the IC50 [2] of the same compound?
Answer: 9.21 µM

Question: What about the IC50 [3] of the same compound?
Answer: 7.41 µM

Question: And the IC50 ([4]; Homo sapiens, HUVEC)?
Answer: 14.9 µM

Question: Which results are given for Cc1c(/N=C/c2cn(Cc3ccccc3)c3ccccc23)c(=O)n(-c2ccccc2)n1C?
Answer: Activity [1]: Active; IC50 [2]: 11.2 µM; IC50 [3]: 5.98 µM; Activity [4]: Non-Toxic

Question: With COc1ccc(NC(=O)Cn2cc(/C=N/n3cnnc3)c3ccccc32)cc1 as the compound, how does the IC50 [5] read?
Answer: > 50 µM

Question: And the IC50 [6]?
Answer: > 50 µM

Question: What about the inhibition at 50 µM [7] of the same compound?
Answer: 15%

Question: What about the IC50 [8] of the same compound?
Answer: > 50 µM

Question: And the IC50 [9]?
Answer: > 50 µM

Question: For C(=N\n1cnnc1)/c1c[nH]c2ccccc12, which IC50 [5] is on record?
Answer: > 50 µM

Question: And the IC50 [6]?
Answer: > 50 µM

Question: What about the Activity [7] of the same compound?
Answer: Active

Question: And the IC50 [8]?
Answer: > 50 µM

Question: And the IC50 [9]?
Answer: 9.9 µM
